One block for each compound: values may come before it. *1 amine or outer side, *2 acyl side, *3 side chain or, on linkers, in order; H or OH if unused. Where a SMILES comes first, the peptide text is derived from it. Bridges are numbered along the chain shown (N, C = ends). [ ]: non-standard residue; d: D form. The star is where a group is joined. Staurosporine = CO[C@@H]1[C@H](N(C)*)C[C@H]2O[C@]1(C)n1c3ccccc3c3c4c(c5c6ccccc6n2c5c31)C(=O)NC4; Suc = O=C(CCC(=O)[*:2])[*:1]; Dap = NC[C@H](N)C(=O)O; βAla = NCCC(=O)O
Columns and labels:
[1] = molecular target: Serine/threonine-protein kinase pim-3 (Homo sapiens) (UniProt Q86V86); experiment: Binding affinity to human PIM3 at 500 nM by cell-based competition binding assay relative to control in presence of DTT
[2] = molecular target: Cyclin-dependent kinase 7 (Homo sapiens) (UniProt P50613); experiment: Binding affinity to human CDK7 at 500 nM by cell-based competition binding assay relative to control in presence of DTT
Sequence of Cyclin-dependent kinase 7 (Homo sapiens) (P50613 whole entry): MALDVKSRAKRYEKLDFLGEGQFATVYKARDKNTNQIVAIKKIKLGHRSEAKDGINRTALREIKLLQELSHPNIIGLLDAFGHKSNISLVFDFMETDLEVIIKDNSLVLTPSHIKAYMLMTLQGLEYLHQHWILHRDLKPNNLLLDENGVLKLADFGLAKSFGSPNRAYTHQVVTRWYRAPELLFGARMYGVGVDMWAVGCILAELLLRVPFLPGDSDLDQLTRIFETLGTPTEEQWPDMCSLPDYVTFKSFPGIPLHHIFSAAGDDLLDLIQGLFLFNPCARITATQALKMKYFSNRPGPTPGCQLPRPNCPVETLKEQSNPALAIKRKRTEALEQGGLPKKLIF
Procedure, shortened: (§1)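 Commercial (Ambit) competitive kinase-binding panel of 90 kinases measured the binding profile. Run under reducing conditions of 7.5 mM DTT. Binding is expressed relative to control.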

[3] = molecular target: Dual specificity mitogen-activated protein kinase kinase 1 (Homo sapiens) (UniProt Q02750); experiment: Binding affinity to human MEK1 at 500 nM by cell-based competition binding assay relative to control in presence of DTT
Sequence of Dual specificity mitogen-activated protein kinase kinase 1 (Homo sapiens) (Q02750 whole entry): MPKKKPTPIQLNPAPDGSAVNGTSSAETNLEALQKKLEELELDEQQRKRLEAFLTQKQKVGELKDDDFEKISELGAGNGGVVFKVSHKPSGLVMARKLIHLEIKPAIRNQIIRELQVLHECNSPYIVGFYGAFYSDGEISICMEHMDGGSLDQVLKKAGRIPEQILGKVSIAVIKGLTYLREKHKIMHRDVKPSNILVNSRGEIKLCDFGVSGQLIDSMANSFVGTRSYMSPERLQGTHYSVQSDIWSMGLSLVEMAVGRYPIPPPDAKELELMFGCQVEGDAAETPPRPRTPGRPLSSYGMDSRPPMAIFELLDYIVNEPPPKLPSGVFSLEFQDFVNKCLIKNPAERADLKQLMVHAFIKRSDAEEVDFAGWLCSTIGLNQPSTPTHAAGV
Procedure, shortened: (§2)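 Kinase binding profile from a commercial panel of 90 kinases, run as a competitive binding assay. The panel was screened under reducing conditions of 7.5 mM DTT. Signal was compared with the untreated control.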

[4] = molecular target: Cyclin-dependent kinase 7 (Homo sapiens) (UniProt P50613); experiment: Binding affinity to human CDK7 at 200 nM by cell-based competition binding assay relative to control in presence of DTT
Procedure, shortened: (§3)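 Kinase binding profiling ran on a commercial (Ambit) competitive binding screen against a panel of 90 kinases. The screen used reducing conditions with 7.5 mM DTT. To withstand the DTT, the bivalent ligand was tested as its amide isostere, with the disulfide replaced. A staurosporine derivative carrying a 3 β-alanine linker was run as the reference compound.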

[5] = molecular target: Proto-oncogene tyrosine-protein kinase receptor Ret (Homo sapiens) (UniProt P07949); experiment: Binding affinity to human RET at 200 nM by cell-based competition binding assay relative to control in presence of DTT
[6] = molecular target: Vascular endothelial growth factor receptor 2 (Homo sapiens) (UniProt P35968); experiment: Binding affinity to human VEGFR2 at 200 nM by cell-based competition binding assay relative to control in presence of DTT
Sequence of Vascular endothelial growth factor receptor 2 (Homo sapiens) (P35968 whole entry): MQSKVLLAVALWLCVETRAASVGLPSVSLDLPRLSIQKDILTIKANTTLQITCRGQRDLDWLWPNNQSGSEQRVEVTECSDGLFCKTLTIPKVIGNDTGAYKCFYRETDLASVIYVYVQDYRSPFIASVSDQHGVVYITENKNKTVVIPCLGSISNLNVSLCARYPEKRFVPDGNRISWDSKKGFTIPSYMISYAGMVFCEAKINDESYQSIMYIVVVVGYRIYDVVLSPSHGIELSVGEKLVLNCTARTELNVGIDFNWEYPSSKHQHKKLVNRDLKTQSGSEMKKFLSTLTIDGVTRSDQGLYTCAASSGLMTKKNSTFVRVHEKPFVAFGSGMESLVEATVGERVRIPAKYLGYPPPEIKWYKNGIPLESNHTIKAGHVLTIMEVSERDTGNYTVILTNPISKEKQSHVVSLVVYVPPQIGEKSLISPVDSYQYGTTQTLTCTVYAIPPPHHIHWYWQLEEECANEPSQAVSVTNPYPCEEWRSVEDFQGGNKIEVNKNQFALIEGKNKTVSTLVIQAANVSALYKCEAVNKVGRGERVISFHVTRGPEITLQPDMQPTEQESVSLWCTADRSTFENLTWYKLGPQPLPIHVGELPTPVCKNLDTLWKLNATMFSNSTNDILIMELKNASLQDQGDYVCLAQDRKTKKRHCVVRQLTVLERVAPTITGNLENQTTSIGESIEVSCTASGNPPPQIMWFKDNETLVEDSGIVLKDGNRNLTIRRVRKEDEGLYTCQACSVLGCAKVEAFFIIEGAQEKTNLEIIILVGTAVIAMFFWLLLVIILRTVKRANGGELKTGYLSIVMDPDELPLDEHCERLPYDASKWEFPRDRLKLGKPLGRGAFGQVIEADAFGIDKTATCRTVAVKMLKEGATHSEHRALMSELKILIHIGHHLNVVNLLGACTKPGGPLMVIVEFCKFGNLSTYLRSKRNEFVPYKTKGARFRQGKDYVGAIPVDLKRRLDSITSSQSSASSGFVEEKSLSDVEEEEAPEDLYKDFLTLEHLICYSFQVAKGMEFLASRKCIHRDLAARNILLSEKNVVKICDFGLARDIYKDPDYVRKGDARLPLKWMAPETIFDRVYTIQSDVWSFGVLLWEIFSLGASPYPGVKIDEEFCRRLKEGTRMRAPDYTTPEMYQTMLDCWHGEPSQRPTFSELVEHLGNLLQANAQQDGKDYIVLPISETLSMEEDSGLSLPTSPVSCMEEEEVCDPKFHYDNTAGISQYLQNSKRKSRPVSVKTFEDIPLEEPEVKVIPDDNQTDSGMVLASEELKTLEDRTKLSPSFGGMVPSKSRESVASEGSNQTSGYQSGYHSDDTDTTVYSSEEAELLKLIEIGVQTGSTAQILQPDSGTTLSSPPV

[7] = system: Serine/threonine-protein kinase B-raf (Homo sapiens), P15056 [V600E]; experiment: Binding affinity to human BRAF V600E mutant at 50 nM by cell-based competition binding assay relative to control in presence of DTT; procedure, shortened: as §3
[8] = molecular target: T1, Serine/threonine-protein kinase DCLK1 (Homo sapiens) (UniProt O15075); experiment: Binding affinity to human DCAMKL1 at 50 nM by cell-based competition binding assay relative to control in presence of DTT; procedure, shortened: as §1
T1 sequence (whole entry): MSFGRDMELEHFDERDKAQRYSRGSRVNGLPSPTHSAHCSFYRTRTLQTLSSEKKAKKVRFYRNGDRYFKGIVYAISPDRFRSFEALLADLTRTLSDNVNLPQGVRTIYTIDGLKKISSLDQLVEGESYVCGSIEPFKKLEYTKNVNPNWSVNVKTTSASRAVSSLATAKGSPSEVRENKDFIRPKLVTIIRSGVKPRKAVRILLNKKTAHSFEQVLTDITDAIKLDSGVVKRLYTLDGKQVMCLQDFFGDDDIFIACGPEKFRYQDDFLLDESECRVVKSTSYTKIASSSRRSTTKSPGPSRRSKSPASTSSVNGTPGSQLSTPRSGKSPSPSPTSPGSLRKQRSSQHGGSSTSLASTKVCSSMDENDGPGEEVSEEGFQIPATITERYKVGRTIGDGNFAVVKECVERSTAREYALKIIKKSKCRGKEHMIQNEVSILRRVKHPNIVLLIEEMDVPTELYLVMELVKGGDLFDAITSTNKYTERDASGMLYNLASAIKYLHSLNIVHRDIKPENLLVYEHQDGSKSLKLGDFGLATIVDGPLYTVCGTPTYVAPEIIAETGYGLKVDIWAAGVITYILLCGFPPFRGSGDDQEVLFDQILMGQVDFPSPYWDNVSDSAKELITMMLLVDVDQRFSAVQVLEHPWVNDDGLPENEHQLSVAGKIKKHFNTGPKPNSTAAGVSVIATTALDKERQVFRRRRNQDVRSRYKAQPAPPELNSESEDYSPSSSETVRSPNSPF

[9] = molecular target: Dual specificity tyrosine-phosphorylation-regulated kinase 1B (Homo sapiens) (UniProt Q9Y463); experiment: Binding affinity to human DYRK1B at 50 nM by cell-based competition binding assay relative to control in presence of DTT; procedure, shortened: as §1
[10] = molecular target: MAP kinase-activated protein kinase 2 (Homo sapiens) (UniProt P49137); experiment: Binding affinity to human MAPKAPK2 at 50 nM by cell-based competition binding assay relative to control in presence of DTT
Sequence of MAP kinase-activated protein kinase 2 (Homo sapiens) (P49137 whole entry, looked up): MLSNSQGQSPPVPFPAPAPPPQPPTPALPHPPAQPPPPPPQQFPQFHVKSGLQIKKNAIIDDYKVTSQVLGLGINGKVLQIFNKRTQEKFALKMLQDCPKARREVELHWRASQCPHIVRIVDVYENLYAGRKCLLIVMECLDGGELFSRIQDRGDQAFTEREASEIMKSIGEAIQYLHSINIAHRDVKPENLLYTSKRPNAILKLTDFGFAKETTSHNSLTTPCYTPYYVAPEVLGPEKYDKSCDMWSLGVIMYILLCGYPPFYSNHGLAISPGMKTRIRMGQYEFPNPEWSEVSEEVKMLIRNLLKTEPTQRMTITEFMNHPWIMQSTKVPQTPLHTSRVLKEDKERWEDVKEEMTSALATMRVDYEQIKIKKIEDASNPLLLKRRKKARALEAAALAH
Procedure, shortened: (§4)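 Competition binding screen (Ambit) across a panel of 90 kinases, scoring test ligand displacement of each kinase's binding relative to control. The screen ran under reducing conditions with 7.5 mM DTT.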

[11] = molecular target: Dual specificity mitogen-activated protein kinase kinase 1 (Homo sapiens) (UniProt Q02750); experiment: Binding affinity to human MEK1 at 50 nM by cell-based competition binding assay relative to control in presence of DTT; procedure, shortened: as §2
[12] = molecular target: Cyclin-dependent kinase 16 (Homo sapiens) (UniProt Q00536); experiment: Binding affinity to human PCTK1 at 50 nM by cell-based competition binding assay relative to control in presence of DTT
Sequence of Cyclin-dependent kinase 16 (Homo sapiens) (Q00536 whole entry): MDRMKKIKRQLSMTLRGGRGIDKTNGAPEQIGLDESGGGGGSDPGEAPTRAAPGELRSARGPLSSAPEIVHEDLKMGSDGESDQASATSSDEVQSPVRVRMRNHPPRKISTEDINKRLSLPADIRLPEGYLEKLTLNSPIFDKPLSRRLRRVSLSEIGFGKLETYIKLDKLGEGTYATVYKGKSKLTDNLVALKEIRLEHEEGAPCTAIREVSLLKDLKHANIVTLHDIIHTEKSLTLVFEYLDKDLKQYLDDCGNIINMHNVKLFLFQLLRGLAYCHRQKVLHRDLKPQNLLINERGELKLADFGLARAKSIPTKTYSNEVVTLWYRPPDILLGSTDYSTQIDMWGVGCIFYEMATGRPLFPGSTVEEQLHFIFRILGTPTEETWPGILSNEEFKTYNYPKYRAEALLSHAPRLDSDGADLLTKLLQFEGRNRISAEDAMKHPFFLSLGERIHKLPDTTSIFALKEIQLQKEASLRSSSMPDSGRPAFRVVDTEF

[13] = molecular target: T2, 3-phosphoinositide-dependent protein kinase 1 (Homo sapiens) (UniProt O15530); experiment: Binding affinity to human PDPK1 at 50 nM by cell-based competition binding assay relative to control in presence of DTT
T2 sequence (whole entry): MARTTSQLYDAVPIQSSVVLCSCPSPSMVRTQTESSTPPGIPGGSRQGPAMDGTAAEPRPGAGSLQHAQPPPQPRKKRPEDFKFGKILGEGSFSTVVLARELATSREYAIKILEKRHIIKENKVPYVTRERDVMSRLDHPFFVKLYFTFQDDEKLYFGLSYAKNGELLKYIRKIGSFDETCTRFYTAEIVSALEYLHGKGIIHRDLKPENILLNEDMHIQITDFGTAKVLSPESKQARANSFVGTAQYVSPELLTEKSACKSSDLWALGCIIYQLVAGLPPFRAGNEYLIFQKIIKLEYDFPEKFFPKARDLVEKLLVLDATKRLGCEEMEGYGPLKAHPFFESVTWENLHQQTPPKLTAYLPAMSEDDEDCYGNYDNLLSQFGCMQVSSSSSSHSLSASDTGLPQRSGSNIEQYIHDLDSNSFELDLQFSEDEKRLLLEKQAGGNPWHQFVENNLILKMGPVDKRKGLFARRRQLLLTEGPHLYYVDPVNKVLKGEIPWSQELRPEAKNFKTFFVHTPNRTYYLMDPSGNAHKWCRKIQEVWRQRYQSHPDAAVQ

[14] = molecular target: Insulin-like growth factor 1 receptor (Homo sapiens) (UniProt P08069); experiment: Binding affinity to human IGF1R at 50 nM by cell-based competition binding assay relative to control in presence of DTT; procedure, shortened: as §4
Sequence of Insulin-like growth factor 1 receptor (Homo sapiens) (P08069 31-736 limits assumed): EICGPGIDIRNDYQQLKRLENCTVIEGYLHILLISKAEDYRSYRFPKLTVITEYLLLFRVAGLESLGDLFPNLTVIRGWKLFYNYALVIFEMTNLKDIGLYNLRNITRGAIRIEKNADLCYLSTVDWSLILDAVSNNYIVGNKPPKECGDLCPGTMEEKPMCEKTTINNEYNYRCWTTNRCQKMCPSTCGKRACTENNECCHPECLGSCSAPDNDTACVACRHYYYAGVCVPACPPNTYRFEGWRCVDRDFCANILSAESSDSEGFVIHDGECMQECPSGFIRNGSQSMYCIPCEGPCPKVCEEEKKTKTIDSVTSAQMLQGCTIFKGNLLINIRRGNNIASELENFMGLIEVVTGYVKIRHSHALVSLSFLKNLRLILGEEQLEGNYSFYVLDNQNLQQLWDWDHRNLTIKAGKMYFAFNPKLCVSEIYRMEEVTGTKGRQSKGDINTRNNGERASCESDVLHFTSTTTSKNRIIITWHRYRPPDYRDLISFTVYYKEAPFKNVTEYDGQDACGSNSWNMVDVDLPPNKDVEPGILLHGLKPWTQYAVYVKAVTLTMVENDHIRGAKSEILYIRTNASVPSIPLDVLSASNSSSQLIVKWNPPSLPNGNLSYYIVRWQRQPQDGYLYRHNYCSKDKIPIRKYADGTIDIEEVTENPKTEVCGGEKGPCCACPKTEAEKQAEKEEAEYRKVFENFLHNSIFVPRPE
Sequence of Insulin-like growth factor 1 receptor (Homo sapiens) (P08069 741-1367 limits assumed): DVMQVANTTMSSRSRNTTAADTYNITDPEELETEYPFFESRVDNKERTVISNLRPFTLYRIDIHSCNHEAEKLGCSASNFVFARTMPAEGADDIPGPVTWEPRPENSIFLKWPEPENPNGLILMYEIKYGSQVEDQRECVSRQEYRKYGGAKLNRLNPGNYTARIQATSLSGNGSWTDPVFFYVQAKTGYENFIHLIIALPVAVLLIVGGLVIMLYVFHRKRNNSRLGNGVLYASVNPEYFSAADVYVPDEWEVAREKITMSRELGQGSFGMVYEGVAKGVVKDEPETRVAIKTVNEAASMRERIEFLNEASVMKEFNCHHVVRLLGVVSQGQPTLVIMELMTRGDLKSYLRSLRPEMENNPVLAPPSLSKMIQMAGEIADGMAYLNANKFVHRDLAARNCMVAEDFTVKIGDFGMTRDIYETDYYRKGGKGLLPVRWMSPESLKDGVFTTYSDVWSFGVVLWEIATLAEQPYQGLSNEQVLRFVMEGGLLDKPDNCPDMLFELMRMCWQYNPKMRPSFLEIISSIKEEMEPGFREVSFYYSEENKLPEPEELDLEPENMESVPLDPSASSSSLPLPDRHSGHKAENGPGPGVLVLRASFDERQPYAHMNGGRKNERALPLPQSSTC

- Activity [1]: 10%
- Activity [2]: 100%
- Activity [3]: 100%
Compound: CO[C@@H]1[C@H](N(C)C(=O)CCC(=O)NCCC(=O)NCCC(=O)NCCC(N)=O)C[C@H]2O[C@]1(C)n1c3ccccc3c3c4c(c5c6ccccc6n2c5c31)C(=O)NC4

- Activity [4]: 74%
- Activity [5]: 40%
- Activity [6]: 73%
Compound: CO[C@@H]1[C@H](N(C)C(=O)CCC(=O)NCCC(=O)NCCC(=O)NCCC(=O)NCCC(=O)NCCC(=O)NCCC(=O)NCCC(=O)N[C@H]2CSSC[C@@H](C(=O)NCC(N)=O)NC(=O)CNC(=O)[C@H](Cc3ccccc3)NC(=O)[C@H](C(C)C)NC(=O)[C@H](CCCNC(=N)N)NC(=O)[C@H](Cc3ccccc3)NC(=O)[C@H](C(C)C)NC2=O)C[C@H]2O[C@]1(C)n1c3ccccc3c3c4c(c5c6ccccc6n2c5c31)C(=O)NC4 ({Staurosporine-Suc-βAla-βAla-βAla-βAla-βAla-βAla-βAla}-CVFRVFGCG-NH2; disulfide 1-8)

- Activity [7]: 84%
- Activity [8]: 95%
- Activity [9]: 79%
- Activity [10]: 100%
- Activity [11]: 95%
- Activity [12]: 98%
- Activity [13]: 48%
- Activity [14]: 100%
Compound: CO[C@@H]1[C@H](N(C)C(=O)CCC(=O)NCCC(=O)NCCC(=O)NCCC(=O)NCCC(=O)NCCC(=O)NCCC(=O)NCCC(=O)N[C@H]2CNC(=O)C[C@@H](C(N)=O)NC(=O)CNC(=O)[C@H](Cc3ccccc3)NC(=O)[C@H](C(C)C)NC(=O)[C@H](CCCNC(=N)N)NC(=O)[C@H](Cc3ccccc3)NC(=O)[C@H](C(C)C)NC2=O)C[C@H]2O[C@]1(C)n1c3ccccc3c3c4c(c5c6ccccc6n2c5c31)C(=O)NC4 ({Staurosporine-Suc-βAla-βAla-βAla-βAla-βAla-βAla-βAla}-[Dap]VFRVFGD-NH2; lactam 1-8)
